Experimental data as given in ChEMBL document CHEMBL1147089, “Protein protein interaction inhibition (2P2I) combining high throughput and virtual screening: Application to the HIV-1 Nef protein” (Proc Natl Acad Sci U S A, 2007).
The source made the active and inactive calls. No cut-off for these calls is given here.

Tests used:
[1] = Binding affinity to HIV1 Nef by isothermal titration calorimetry method; parameters: species or system Human immunodeficiency virus 1
Method in brief: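 Nef57–205 dialyzed in ITC buffer (20 mM Hepes pH 7.0, 100 mM NaCl, 5% DMSO), 15–25 μM in cell; inhibitor 300–400 μM in same buffer (DMSO 5%) injected 10–15 μl every 300 s at 25°C; heat of dilution into buffer alone subtracted; apparent KD from titration.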

COS-7 [2] = experiment: Inhibition of HIV1 Nef-SH3Hck interaction in COS7 cells at 20 uM after 36 hrs by mammalian two-hybrid assay; format: cell-based; conditions: Human immunodeficiency virus 1
Method in brief: (§1)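 Firefly luciferase reports interaction, Renilla luciferase (from GAL4–SH3Hck construct) normalizes transfection and viability; inhibition from reduced LucFF:LucRN ratio. Dose series 2–32 μM; screening at 20 μM.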

[3] = Toxicity against african green monkey COS7 cells assessed as cell viability upto 100 uM; format: cell-based; conditions: chlorocebus aethiops, cos-7
COS-7 [4] = experiment: Reduction of HIV1 Nef-SH3Hck protein interaction in COS7 cells assessed as reduction of LucFF:LucRN ratio at 32 uM after 36 hrs by mammalian two-hybrid assay; format: cell-based; parameters: scale not given: the % may be the effect or the level left; conditions: Human immunodeficiency virus 1; method in brief: as §1
[5] = target: T1, DNA-binding protein inhibitor ID-1 (Homo sapiens) (UniProt P41134); experiment: Reduction of Id-MyoD interaction in COS7 cells at 32 uM after 36 hrs by mammalian two-hybrid assay; format: cell-based; parameters: scale not given: the % may be the effect or the level left; conditions: COS-7
T1 sequence (whole entry): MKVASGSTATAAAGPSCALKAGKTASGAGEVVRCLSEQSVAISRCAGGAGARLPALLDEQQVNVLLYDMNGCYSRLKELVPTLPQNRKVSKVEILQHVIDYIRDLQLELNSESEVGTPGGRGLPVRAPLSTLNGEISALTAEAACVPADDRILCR
Method in brief: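 Specificity counterscreen: Id–MyoD mammalian two-hybrid in COS7 cells, compounds at 2, 4, 8, 16, 32 μM for 36 h; read-out as normalized firefly:Renilla luciferase ratio.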

[6] = tested on: Human immunodeficiency virus 1; experiment: Reduction of HIV1 Nef-mediated MHC class 1 down regulation in human PBMC after 3 hrs
[7] = tested on: Human immunodeficiency virus 1; experiment: Reduction in HIV1 Nef-mediated CD4 down regulation in human PBMC after 3 hrs
[8] = tested on: Human immunodeficiency virus 1; experiment: Reduction of HIV1 Nef-SH3Hck protein interaction at 0.1 uM by GST pull-down method

SMILES | Kd [1] | inhibition (COS-7 [2]) | other results
CN(C)c1ccc2nc3c(C(=O)O)cc(=O)c(O)c-3oc2c1 | 1300 nM | 80.4% | –
COc1cc2ccccc2c2cc([N+](=O)[O-])oc12 | 11000 nM | 53.8% | –
CC(C)(C)c1ccc(OCC(=O)Nc2cccc(C(=O)O)c2)cc1 | 980 nM | 75% | Activity [3]: Non-toxic
O=C(O)CCCc1ccc2ccc3ccccc3c2c1 | 6700 nM | 63.2% | –
c1ccc(/C(=N/Nc2nc3ccccc3s2)c2ccccn2)cc1.c1ccc(/C(=N\Nc2nc3ccccc3s2)c2ccccn2)cc1 | – | 57.2% | –
O=C(O)CCC(=O)c1ccc2ccc3cccc4ccc1c2c34 | – | 58.4% | –
CC(C)(C)c1ccc(OC(=O)Nc2ccc(O)c(C(=O)O)c2)cc1 | 1800 nM | 73.4% | Activity (COS-7 [4]): 77%; Activity [5]: 17%; Activity [6]: Dose-dependent effect; Activity [7]: inactive; Activity [3]: Non-toxic; Activity [8]: Active
Cc1cc(OCc2nc(N)nc(N)c2-c2ccc(Cl)c(Cl)c2)ccc1[N+](=O)[O-] | – | 57.5% | –
